Series [1] has as its system Jurkat cells (human T-cell leukemia). Kind of series: In vitro antiproliferative activity. Format: cell-based. The conditions noted are these: 72 h, read-out: IC50 Jurkat. The method in brief:
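Cells grown in RPMI-1640; 8 × 10^3 cells per well, pre-incubated 18 h at 37 °C, 5% CO2. Medium replaced with fresh medium containing test compound at several concentrations (from 10 mM DMSO stocks; DMSO ≤0.25% final), 72 h at 37 °C.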

The subject of series [2] is BNL 1ME A.7R.1 hepatocellular carcinoma tumors. The experiment in a line: In vivo antitumor activity, syngeneic hepatocellular carcinoma model. The conditions noted are these: Balb/c mice; for tumor growth inhibition vs control (significance): 5 mg/kg intraperitoneally daily. A digest of the protocol:
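Male Balb/c mice, 8 weeks old, injected subcutaneously in the dorsal region with 10^7 BNL 1ME A.7R.1 cells in 200 μL sterile PBS. At about 100 mm3, mice were randomized into four groups of 5. Tumors measured by caliper daily for 7 days; V = AB2/2.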

Series [3] concerns panel of seven human cancer cell lines. Kind of series: Antiproliferative activity over the panel of seven human cancer cell lines. It counts as cell-based. The method in brief: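 Jurkat, RS4;11 and HL-60 cells grown in RPMI-1640; MCF-7, A549, HeLa and HT-29 cells in DMEM; both media with 10% FBS plus penicillin/streptomycin. 8 × 10^3 cells/well settled 18 h at 37 °C, 5% CO2, then exposed to graded compound for 72 h. DMSO ≤0.25%. MTT viability read.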

The test system of series [4] is Jurkat and HeLa cells. Kind of series: Flow cytometric analysis of cell cycle distribution. Format: cell-based, human. The conditions noted are these: for lowest concentration giving a rise in G2/M cells: 24 h treatment. The method in brief: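 5 × 10^5 HeLa or Jurkat cells exposed to graded compound concentrations for 24 h. Cells collected, fixed in ice-cold 70% ethanol, treated with lysis buffer containing RNase A and 0.1% Triton X-100, then stained with propidium iodide. DNA content measured by flow cytometry; phase distribution derived from DNA histograms.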
On the technique in general: Flow cytometry measures light scatter and fluorescence of single cells or particles in a stream.

Series [5] has as its system PBL stimulated with PHA. The experiment in a line: Cytotoxicity in noncancer cells, PHA-stimulated PBL. It counts as cell-based. The settings on record: Homo sapiens, 72 h, read-out: IC50 PBLPHA. A digest of the protocol:
(§1)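 Peripheral blood lymphocytes from healthy donors isolated on a Lymphoprep gradient, washed, held overnight at 1.0 × 10^6 cells/mL in RPMI-1640 with 10% FBS. Nonadherent cells reseeded at 5 × 10^5 cells/mL. PHA-stimulated set received 2.5 μg/mL PHA; resting set had no PHA. Graded compound for 72 h; viability by MTT.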

In series [6] the test system is HeLa cells. The experiment in a line: Annexin-V/PI apoptosis assay. The conditions noted are these: 24 or 48 h. Format: cell-based, human. The method in brief: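 HeLa cells exposed to test compound for 24 or 48 h. Cells harvested and double-stained with annexin-V-FITC and PI. Surface phosphatidylserine exposure read by flow cytometry.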
Series [7] has as its system chick embryo chorioallantoic membrane (CAM) blood vessels. The experiment in a line: CAM assay in fertilized chicken eggs. It counts as in vivo.
Series [8] has as its system HUVECs. The experiment in a line: Disruption of HUVEC capillary-like tubules on Matrigel. Format: cell-based, human. The conditions noted are these: 1 h or 3 h incubation. The method in brief: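 HUVECs isolated from umbilical cord veins, kept in M200 with low-serum growth supplement, and used at passages 1–6. Matrigel gelled 30 min at 37 °C, overlaid with 6 × 10^4 cells; tubules allowed to form for 6 h. Compound then added for 1 or 3 h. Five fields/well photographed at 10×. Image analysis quantified tubule length, mesh area/number, % area covered and branch points. Three independent experiments.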

Series [9] can be described thus: Body weight during in vivo antitumor treatment. Also on record: species or system Balb/c mice. The settings on record: 3g at the higher dose (10 mg/kg ip).
In series [10] the test system is HeLa cells. The experiment in a line: Mitochondrial membrane potential. It counts as cell-based, human. The conditions noted are these: 24 or 48 h. A digest of the protocol:
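HeLa cells exposed to compound for 24 or 48 h, then stained with H2-DCFDA for reactive oxygen species. Fluorescence read by flow cytometry. Parallel JC-1 staining assessed mitochondrial membrane potential. Three independent experiments.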

Series [11] concerns HeLa cells. The experiment in a line: Western blot analysis of caspases and Bcl-2 family proteins. It counts as cell-based, human. The settings on record: for Mcl-1 expression: 48 h, 100 and 250 nM. A digest of the protocol:
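Treated HeLa cells washed in cold PBS and lysed on ice for 30 min. Lysates cleared at 15000g, 4 °C, for 10 min; protein measured by BCA. 10 μg protein resolved on 7.5–15% SDS-PAGE and transferred to PVDF. Membranes blocked in 5% BSA/Tween-PBS overnight at 4 °C. Primary antibodies (e.g., Mcl-1) applied 2 h at room temperature, then peroxidase secondary for 60 min; ECL detection. β-actin reprobe used as loading control.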

For series [12], the system named is PBL not stimulated with PHA. The experiment in a line: Cytotoxicity in noncancer cells, resting PBL. The conditions noted are these: Homo sapiens, 72 h, read-out: IC50 PBLresting. Format: cell-based. A digest of the protocol:
as §1

Series [13] concerns HUVECs. Kind of series: HUVEC motility. Format: cell-based, human. The method in brief: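 Primary cord-vein HUVECs (passages 1–6) grown to confluence (1 × 10^5 seeded) on 0.1% collagen type I. Monolayer scratched with a pipet tip, washed with PBS, then exposed to test compound. Wells photographed at intervals (6 and 24 h). Wound width measured in four areas and compared with initial width. Three independent experiments; significance versus untreated control.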

Series [14] concerns BL6-B16 murine melanoma tumor blood vessels. Kind of series: Antivascular activity in vivo, CD31 vessel count in BL6-B16 melanoma. The conditions noted are these: 30 mg/kg ip, 24 h, C57BL/6 mice, P < 0.05. A digest of the protocol: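 Six-week-old C57BL/6 mice received 10^5 BL6-B16 melanoma cells in PBS subcutaneously in the dorsolateral flank. At 300 mm3 tumor volume, a single ip dose of 30 mg/kg in DMSO (50 μL) was given. Tumors excised 24 h later, OCT-embedded, frozen, cut into 4–5 μm cryosections. Stained with rat anti-mouse CD31 (1:200) and biotinylated anti-rat secondary. CD31+ vessels counted in 5 fields/section (40× objective); five mice/group.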

Where [15] appears, read: read-out: average IC50 over the seven cell lines.
The mark [16] stands for this setting: read-out: IC50 values range in the seven cell lines.

For orientation: IC50 means the concentration that inhibits the measured activity by half.

Like-named read-outs stand apart in the source and are kept apart here.

Consider `COc1ccc(/C=C\c2cc(OC)c(OC)c(OC)c2)cc1O` [CA-4, combretastatin A-4], for which, in series [1], the IC50 came to 0.005 ± 0.0006 µM.
Take `COc1ccc(/C=C\c2cc(OC)c(OC)c(OC)c2)cc1OP(=O)([O-])[O-].[Na+].[Na+]` [CA-4P, combretastatin A-4 phosphate, reference compound]: in [2], the “tumor growth inhibition vs control (significance)” value is “significant relative to the control”.
For `COC(=O)c1oc2ccccc2c1Nc1cc(OC)c(OC)c(OC)c1` [Compound 3a, Methyl 3-[(3,4,5-Trimethoxyphenyl)amino]benzofuran-2-carboxylate], in [3] (setting [15]), the IC50 worked out at 3.3 µM.
For the molecule `COC(=O)c1oc2cc(OC)ccc2c1Nc1cc(OC)c(OC)c(OC)c1` [Compound 3g, Methyl 3-(3,4,5-Trimethoxyphenylamino)-6-methoxybenzofuran-2-carboxylate], the “lowest concentration giving a rise in G2/M cells” value in [4] worked out at 60 nM. Also, the IC50 in [5] was above 10 µM; in series [3] (setting [16]) it was 0.0003 to 0.027 µM; in series [12], above 10 µM. For the same molecule, in [6], the “apoptosis (annexin-V)” value was “accumulation of annexin-V positive cells”. For the same molecule, the “tumor growth inhibition vs control (significance)” value in [2] is reported as “did not reach statistical significance”. The “reduction in tumor growth compared with vehicle” value in series [2] (10 mg/kg intraperitoneally daily) came to 44.5%. Moreover, in series [7] (100 pmol/egg, without FGF), the “blood vessel number, compound alone” value was “did not induce blood vessels to increase in number”. The “FGF-induced increase of blood vessels” value in series [7] (FGF 100 ng/egg, even at 1 pmol/egg) is reported as “strongly reduced”. Further, the “effect on preformed HUVEC tubule-like network” value in series [8] is reported as “clearly disrupted the network of HUVECs”. In series [9], the “body weight change during treatment” value is “only a small decrease in body weight”. Moreover, in series [10], the “ROS production (H2-DCFDA)” value is reported as “production of significant amounts of ROS”. For the same molecule, in series [10], the “mitochondrial transmembrane potential (JC-1)” value was “time- and concentration-dependent increase in the proportion of cells with depolarized mitochondria”. The “caspase activation (immunoblot)” value in series [11] was “activation of caspase-9 and caspase-3 in a time- and concentration-dependent manner”. The Mcl-1 expression entry in series [11] is “strongly down-regulated”. The “concentration with statistically significant arrest of HUVEC motility” value in series [13] (6 h incubation) came to 25 nM. For the same molecule, in series [13] (after 24 h, lowest tested concentration), the “concentration with highly significant arrest of HUVEC motility” value amounted to 5 nM. Further, the “HUVEC motility” value in series [13] (scratch wound) is reported as “very efficient in arresting cell motility”. Also, in [14], the “reduction in number of CD31-positive tumor vessels” value is “about 20%”.
Turning to `CCOC(=O)c1oc2cc(OC)ccc2c1Nc1cc(OC)c(OC)c(OC)c1` [Compound 3h, Ethyl 3-(3,4,5-Trimethoxyphenylamino)-6-methoxybenzofuran-2-carboxylate], the “cells arrested in G2/M” value in [4] (24 h, at higher concentrations) is listed as “more than 70%”. Moreover, the “lowest concentration giving a rise in G2/M cells” value in series [4] is reported as 60 nM. Besides, the “apoptosis (annexin-V)” value in series [6] is “accumulation of annexin-V positive cells”. The 50% inhibitory concentration (IC50) in series [3] (setting [16]) lay within 0.013 to 0.1 µM. Also, the IC50 in series [3] (setting [15]) was found to be 0.034 µM. In [10], the “ROS production (H2-DCFDA)” value is reported as “production of significant amounts of ROS”; the “mitochondrial transmembrane potential (JC-1)” value is “time- and concentration-dependent increase in the proportion of cells with depolarized mitochondria”. In addition, in [11], the “caspase activation (immunoblot)” value was “activation of caspase-9 and caspase-3 in a time- and concentration-dependent manner”; the Mcl-1 expression entry is “strongly down-regulated”. Moreover, the IC50 in series [12] is above 10 µM.
For `COC(=O)c1oc2c(OC)cccc2c1Nc1cc(OC)c(OC)c(OC)c1` [Compound 3i, Methyl 3-(3,4,5-Trimethoxyphenylamino)-7-methoxybenzofuran-2-carboxylate], in [3] (setting [15]), the IC50 turned out to be 0.37 µM.
For `CCOC(=O)c1oc2c(OC)cccc2c1Nc1cc(OC)c(OC)c(OC)c1` [Compound 3j, Ethyl 3-(3,4,5-Trimethoxyphenylamino)-7-methoxybenzofuran-2-carboxylate], the IC50 in series [3] (setting [15]) is 0.67 µM.

These data come from publication PMC4407803 (Journal of medicinal chemistry, 2015).
